In the RNAGym collection of RNA variant scans (doi:10.1126/science.aae0568):
Variants at the floor of the assay were thinned out.

B1: tRNA (parent)
chain: GUUCCGUUGGCGUAAUGGUAACGCGUCUCCCUCCUAAGGAGAAGACUGCGGGUUCGAGUCCCGUACGGAACG

Variants of: B1
Assay: yeast fitness relative to wild type (ratio to wild type); higher = fitter; tRNA-Arg(CCU), competitive growth, 37 C, YPD
Outline: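 Genotype frequency changes were the basis for Darwinian fitness relative to wild type. The frequencies came from 100-nucleotide paired-end sequencing of gene amplicons from the start population and each end population of pooled yeast strains with tRNA-Arg(CCU) gene variants at the native locus. Competition ran in YPD at 37°C for 24 hours in six replicates, genotypes needed ≥ 100 starting reads, and estimates < 0.5 were set to 0.5.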

**Q.** With GUUCCGUUGGCGUGAUGGUAACGCGUCUCCCUCCUACGGAGAAGACUGCGGGUUCGAGUCCCGUACGGACCG as the variant, how does the yeast fitness read?
**A.** 0.624

**Q.** With GUUCCGUUGGCGUGAUGGUACCGCGUCUCCCUCCAAAGGAGAGGACUGCGGGUUCGAGUCCCGUACGGAACG as the variant, how does the yeast fitness read?
**A.** ≤ 0.5

**Q.** Which yeast fitness does the source give for GUUCCGUUGGCGUGAUGGUCACGCGUCUCCCUACUAAGGAGAAGACUGCGGGUUCGAGUCCCGUACGGAGCG here?
**A.** ≤ 0.5

**Q.** With GUUCCGUUGGCGUGAUGGUAGCGCGUCUCCCUUCUAAGGAGACGACUGCGGGUUCGAGUCCCGUACGGAACG as the variant, how does the yeast fitness read?
**A.** ≤ 0.5

**Q.** With GUUCCGUUGGCGUGAUGGUAACGCGUCUCCCUCCUUAGAAGAAGACUGCGGGUUCGAGUGCCGUACGGAACG as the variant, how does the yeast fitness read?
**A.** ≤ 0.5

**Q.** For GUUCCGUUGGCGUGAUGGUCACGCGUCUCCCUCCUAAGGAGAAGACUGCGGGUUCGAGUUCCGUACGGAACG, which yeast fitness is on record?
**A.** ≤ 0.5

**Q.** With GUUCCGUUGGCGUGAUGGUAACGCGUCUCCCUCCUAAGGCGAAGACUGCGGGUUCGAGUCCGGUAUGGAACG as the variant, how does the yeast fitness read?
**A.** ≤ 0.5

**Q.** With GUUCCGUUGGCGUGAUGGUAGCGCGUCUCCCUCCUAAGGAGAAGACUGCGGGUUCGAGUCCCGUACAGAACG as the variant, how does the yeast fitness read?
**A.** 0.63

**Q.** With GUUCCGUUGGCGUGAUGGUAACGCGUCUCCCUCCUUAGGAGAAGAAUGCGAGUUCGAGUCCCGUACGGAACG as the variant, how does the yeast fitness read?
**A.** ≤ 0.5

**Q.** With GUUCCGUUGGCGUGAUGGUACCGCGUCUCGCUCCUAAGGAGAAGACUGCGGGUUCGUGUCCCGUACGGAACG as the variant, how does the yeast fitness read?
**A.** ≤ 0.5

**Q.** Which yeast fitness does the source give for GUUCCGUUGGCGUGAUGGUACCGCGUCUCGCUCCUAAGGAGAAGACUGCGGGUUCGGGUCCCGUACGGAACG here?
**A.** ≤ 0.5

**Q.** With GUUCCGUUGGCGUGAUGGUACCGCGUCUCCCUCCUCAGGAGAUGACUGCGGGUUCGAGUCCCGUACUGAACG as the variant, how does the yeast fitness read?
**A.** ≤ 0.5

**Q.** Which yeast fitness does the source give for GUUCCGUUGGCGUGAUGGUAACGCGUCUCCCUCCUACGGAGAAGACUGCGGGUUCGAGUCCCGUGCGGAACG here?
**A.** 0.659

**Q.** With GUUCCGUUGGCGUGAUGGUAACGCGUCUCCCUCCUUAGGAGAAGACUGCAGGUUCGAGUCCGGUACGGAACG as the variant, how does the yeast fitness read?
**A.** ≤ 0.5

**Q.** Which yeast fitness does the source give for GUUCCGUUGGCGUGAUGGUAUCGCGUCUCCCUCCUAAGGAGAAGACUGCGGGUUCCAGUCCCGUACGCAACG here?
**A.** 0.637

**Q.** With GUUCCGUUGGCGUGAUGGUAUCGCGUCUCCCUCCUAAGGAGAAGACUGCGGGUUCGAGUCCGGUACGGAACG as the variant, how does the yeast fitness read?
**A.** ≤ 0.5

**Q.** For GUUCCGUUGGCGUGAUGGUAACGCGUCUCCCUCCUAAGGGGAAGACCGCGGGUUCGAGUCCCGUACGGAACG, which yeast fitness is on record?
**A.** 0.551

**Q.** With GUUCCGUUGGCGUGAUGGUCACGCGUCUCUCUCCUAAGGAGAAGACUGCGGGUUCGAGUCCCGUAUGGAACG as the variant, how does the yeast fitness read?
**A.** ≤ 0.5

**Q.** With GUUCCGUUGGCGUGAUGGUAACGCGUCUCCCUCCUUCGGAGAAGACUGAGGGGUCGAGUCCCGUACGGAACG as the variant, how does the yeast fitness read?
**A.** ≤ 0.5

**Q.** Which yeast fitness does the source give for GUUCCGUUGGCGUGAUGGUUACGCGUCUCCCUCCUUAGGAGAAGACUGCGCCUUCGAGUUCCGUACAGAACG here?
**A.** ≤ 0.5

**Q.** For GUUCCGUUGGCGUGAUGGUAACGCGUCUCCCUCCUGAGGAGAAGACAGCGGGUUCGAGUCCCGUACGGAACG, which yeast fitness is on record?
**A.** ≤ 0.5

**Q.** For GUUCCGUUGGCGUGAUGGUAUCGCGUCUCACUCCUUAGGAGAAGACUGCGGGUUCGAGUUCCGUACGGCACG, which yeast fitness is on record?
**A.** ≤ 0.5

**Q.** For GUUCCGUUGGCGUGAUGGUACCGCGUCUCGCUCCUAAGGAGAAGACUGCGGGUUCGAGUCCCGUACGGAACG, which yeast fitness is on record?
**A.** ≤ 0.5

**Q.** For GUUCCGUUGGCGUGAUGGUACCGCGUCUCCCUCCUCAGGAGAUGACUGCGGGUUCGAGUCCCGUACGGAACG, which yeast fitness is on record?
**A.** ≤ 0.5

**Q.** With GUUCCGUUGGCGUGAUGGUAACGCGUCUCCCUCCUACGGAGAAGACUGCGGGUUCGAGUCCCGUACGGAACG as the variant, how does the yeast fitness read?
**A.** 0.73

**Q.** Which yeast fitness does the source give for GUUCCGUUGGCGUGAUGGUAACGCGUCUCCCUCCUGAGGAGAAGACUACGGGUUCGAGUCCCGUACGGAACG here?
**A.** 0.555

**Q.** For GUUCCGUUGGCGUGAUGGUAACGCGUCUCCCUCCUUAGGAGAAGAGUGCGGGUUCGAGUCCAGUACGGCACG, which yeast fitness is on record?
**A.** ≤ 0.5

**Q.** For GUUCCGUUGGCGUGAUGGUUACGCGUCUGCCUUCUAAGGAGAAGACUGCGGGUUCGAGUCCCGUACGGAACG, which yeast fitness is on record?
**A.** 0.543

**Q.** For GUUCCGUUGGCGUGAUGGUCACGCGUCUCCCUCCUAAGGAGAAGACUGCGGGUUCGAGUCCCGUACCGAACG, which yeast fitness is on record?
**A.** 0.534

**Q.** For GUUCCGUUGGCGUGAUGGUCACGCGUCUCCCUCCUUAGCAGAAGACUGCGGGUUCGAGUCCCGUACGGAACG, which yeast fitness is on record?
**A.** ≤ 0.5

**Q.** With GUUCCGUUGGCGUGUUGGUAACGCGUCUCCCUCCUAAGGAGAAGACUGCGGGCUCGAGUCCCGUACGGUACG as the variant, how does the yeast fitness read?
**A.** 0.599

**Q.** With GUUCCGUUGGCGUGAUGGUAACGCGUCUCCCUCCUAAGGGGAAGAUUGCGGGUUCGAGUCCCGUACGGAACG as the variant, how does the yeast fitness read?
**A.** 0.57

**Q.** With GUUCCGUUGGCGUGAUGGUCACGCGUCUCCCUCCUAAGGAGAAGAGUGCGGGUUCGAGUCCCGUACGGAACG as the variant, how does the yeast fitness read?
**A.** 0.635

**Q.** With GUUCCGUUGGCGUGAUGGUGACGCGUCUCCCUCCUAAGGAGAAGACUGCGGGUUCGAGUCCCGUACGGCACG as the variant, how does the yeast fitness read?
**A.** 0.528

**Q.** Which yeast fitness does the source give for GUUCCGUUGGCGUGAUGGUAACGCGUCUCCCUCCUUAGGAGAAGACUGCGGGUUCGAGUCCCGUACGGAACG here?
**A.** 0.658

**Q.** For GUUCCGUUGGCGUGAUGGUAACGCGUCUCCCUCCUCAGGAGAAGACUGCGGGUUCGAGUCCCGUACGGAACG, which yeast fitness is on record?
**A.** 0.561

**Q.** For GUUCCGUUGGCGUGAUGGUCACGCGUCUCCCUCCUAAGGCGAAGGAUGCGGGUUCGAGUCCCGUACGGAACG, which yeast fitness is on record?
**A.** ≤ 0.5

**Q.** With GUUCCGUUGGCGUGAUGGUACCGCGUCUCCCUCCUAAGGAGAAGACUGCGGGUUCGAGUCCCGUCCGGAACG as the variant, how does the yeast fitness read?
**A.** 0.539
